Measured values of several laboratories.
CDK16: Cyclin-dependent kinase 16 (CDK16, Homo sapiens, UniProt Q00536)
CDK16 with cyclin Y: Cyclin-dependent kinase 16, with cyclin Y (CDK16, Homo sapiens, UniProt Q00536)

Structure (SMILES) | target | observed | mode | technique | concentration | measurement | value
Cc1ccc(NC(=O)c2ccnc(C(F)(F)F)c2)cc1-c1cc(OCCO)nc(N2CCOCC2)c1 | CDK16 | binding | – | – | 1 µM | remaining binding | 100%
Cc1cc(O)c(-c2ccc([C@@H](C)CN(C)C)cc2)c2c1[nH]c(=O)c1sccc12 | CDK16 | enzyme activity | inhibitor | – | 0.1 µM | inhibition | -12.9%
COc1ccc2oc(-c3ccc4nc(N)oc4c3)c/c(=N\c3ccccc3NC(=O)CCN)c2c1 | CDK16 with cyclin Y | binding | – | – | 1 µM | remaining binding | 107%
C=CC(=O)N1CCC[C@@H](n2nc(-c3ccc(Oc4ccccc4)cc3)c3c(N)ncnc32)C1 | CDK16 | enzyme activity | inhibitor | – | 1 µM | inhibition | 10%
N#Cc1ccc(NC(=O)Nc2ccccc2)cc1 | CDK16 | cell-free assay | – | competition with immobilised ligand | 25 µM | remaining binding | 68%
CCCCC(=O)Nc1ccc(-c2ccc3ncn(CCC)c(=O)c3c2)cn1 | CDK16 | binding | – | competition with immobilised ligand | 0.5 µM | remaining binding | 90%
COc1ccc2[nH]c3c4[nH]c5ccc(OC)cc5c4c4c(c3c2c1)C(=O)NC4=O | CDK16 | binding | – | – | 1 µM | remaining binding | 99%
CC(C)S(=O)(=O)c1ccc2nccc(Nc3ccc4sc(C5CCCC5)nc4c3)c2c1 | CDK16 with cyclin Y | enzyme activity | inhibitor | – | 1 µM | activity vs control | 106%
CO[C@@H]1[C@H](N(C)C(=O)c2ccccc2)C[C@H]2O[C@]1(C)n1c3ccccc3c3c4c(c5c6ccccc6n2c5c31)C(=O)NC4 | CDK16 | enzyme activity | inhibitor | – | 1 µM | inhibition | 5%
